The record followed here is ChEMBL document CHEMBL3046667, “Synthesis and herbicidal activity evaluation of novel β-carboline derivatives” (Molecules, 2012).

The structures appear in SMILES notation.

The first experiment deals with Echinochloa crus-galli. Kind of experiment: Herbicidal activity against Echinochloa crus-galli (barnyard grass) assessed as growth inhibition at 10 ug/ml. It counts as functional. As to conditions: read-out: GI. The method in brief:
(§1)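 Compounds formulated as 10 g/L emulsified concentrates (DMSO solvent, Tween-80 emulsifier), diluted in water and applied to pot-grown plants in a greenhouse (23 ± 1 °C, 60 ± 5% RH, 8 h/day photoperiod). Distilled water and 2,4-D serve as references. Shoot height, root length and fresh weight are measured per cup. Percent inhibition is taken relative to water; mean of three repeats.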
Take `O=C(N/N=C\c1ccccc1)c1cc2c([nH]c3ccccc32)c(-c2ccc(Cl)cc2)n1`: the inhibition of growth at 10 µg/mL was determined as 16.7%.

With `Cc1n[nH]c(Cl)c1/C=N\NC(=O)c1cc2c(cn1)[nH]c1ccccc12`, the inhibition of growth at 10 µg/mL came to 6.34%.

As to `COc1cc(/C=N\NC(=O)c2cc3c(cn2)[nH]c2ccccc23)cc(OC)c1OC`, the inhibition of growth at 10 µg/mL was determined as 15.1%.

For `O=C(N/N=C\c1ccc([N+](=O)[O-])cc1)c1cc2c(cn1)[nH]c1ccccc12`, the inhibition of growth at 10 µg/mL was 24.6%.

Consider `O=C(N/N=C\c1ccco1)c1cc2c(cn1)[nH]c1ccccc12`, for which the inhibition of growth at 10 µg/mL was found to be 0%.

As to `O=C(N/N=C\c1ccc(C(F)(F)F)cc1)c1cc2c([nH]c3ccccc32)c(-c2ccccc2)n1`, the inhibition of growth at 10 µg/mL amounted to 27.9%.

Consider `COc1ccc(/C=N\NC(=O)c2cc3c(cn2)[nH]c2ccccc23)cc1`, for which the inhibition of growth at 10 µg/mL was 17.5%.

Regarding `COc1cc(OC)c(/C=N\NC(=O)c2cc3c(cn2)[nH]c2ccccc23)c(OC)c1`, the inhibition of growth at 10 µg/mL worked out at 0%.

For the compound `O=C(N/N=C\c1ccc(C(F)(F)F)cc1)c1cc2c([nH]c3ccccc32)c(-c2ccc(Cl)cc2)n1`, the inhibition of growth at 10 µg/mL worked out at 24.1%.

On to `O=C(N/N=C\c1ccccc1)c1cc2c([nH]c3ccccc32)c(-c2ccc(C(F)(F)F)cc2)n1`, for which the inhibition of growth at 10 µg/mL turned out to be 19.4%.

`O=C(N/N=C\c1ccc(Cl)cc1)c1cc2c(cn1)[nH]c1ccccc12`: the inhibition of growth at 10 µg/mL amounted to 0%.

On to `O=C(N/N=C\c1ccccc1)C1Cc2c([nH]c3ccccc23)CN1` (stereo not given), for which the inhibition of growth at 10 µg/mL turned out to be 0%.

In a further experiment the test system is Echinochloa crus-galli. Kind of experiment: Herbicidal activity against Echinochloa crus-galli (barnyard grass) assessed as growth inhibition at 100 ug/ml. The following applies: read-out: GI. Format: functional. The method in brief: as §1
Take `O=C(N/N=C\c1ccccc1)c1cc2c([nH]c3ccccc32)c(-c2ccc(Cl)cc2)n1`: the inhibition of growth at 100 µg/mL amounted to 43.7%.

For the compound `Cc1n[nH]c(Cl)c1/C=N\NC(=O)c1cc2c(cn1)[nH]c1ccccc12`, the inhibition of growth at 100 µg/mL was determined as 28.1%.

On to `COc1cc(/C=N\NC(=O)c2cc3c(cn2)[nH]c2ccccc23)cc(OC)c1OC`, for which the inhibition of growth at 100 µg/mL was 37.1%.

In the case of `O=C(N/N=C\c1ccc([N+](=O)[O-])cc1)c1cc2c(cn1)[nH]c1ccccc12`, the inhibition of growth at 100 µg/mL was found to be 43.2%.

For `O=C(N/N=C\c1ccco1)c1cc2c(cn1)[nH]c1ccccc12`, the inhibition of growth at 100 µg/mL is 0%.

Regarding `O=C(N/N=C\c1ccc(C(F)(F)F)cc1)c1cc2c([nH]c3ccccc32)c(-c2ccccc2)n1`, the inhibition of growth at 100 µg/mL was 60.3%.

Consider `COc1ccc(/C=N\NC(=O)c2cc3c(cn2)[nH]c2ccccc23)cc1`, for which the inhibition of growth at 100 µg/mL turned out to be 29.6%.

In the case of `COc1cc(OC)c(/C=N\NC(=O)c2cc3c(cn2)[nH]c2ccccc23)c(OC)c1`, the inhibition of growth at 100 µg/mL is 12.6%.

`O=C(N/N=C\c1ccc(C(F)(F)F)cc1)c1cc2c([nH]c3ccccc32)c(-c2ccc(Cl)cc2)n1`: the inhibition of growth at 100 µg/mL is 57.9%.

As for `O=C(N/N=C\c1ccccc1)c1cc2c([nH]c3ccccc32)c(-c2ccc(C(F)(F)F)cc2)n1`, the inhibition of growth at 100 µg/mL stood at 31.2%.

In the case of `O=C(N/N=C\c1ccc(Cl)cc1)c1cc2c(cn1)[nH]c1ccccc12`, the inhibition of growth at 100 µg/mL amounted to 0%.

Turning to `O=C(N/N=C\c1ccccc1)C1Cc2c([nH]c3ccccc23)CN1` (stereo not given), the inhibition of growth at 100 µg/mL came out at 15%.

The subject of another experiment is Brassica rapa subsp. oleifera. The experiment is described as follows: Herbicidal activity against Brassica rapa subsp. oleifera. It counts as functional, organism-based.
Details: not given
In short, it runs like this:
as §1
Regarding `O=C(N/N=C\c1ccc(C(F)(F)F)cc1)c1cc2c([nH]c3ccccc32)c(-c2ccccc2)n1`, a half-maximal effect (EC50) was put at 14.2 µM.

For the next experiment, the system named is Brassica rapa subsp. oleifera. Kind of experiment: Herbicidal activity against Brassica rapa subsp. oleifera assessed as growth inhibition at 10 ug/ml. Format: functional. The following applies: read-out: GI. In short, it runs like this: as §1
Take `O=C(N/N=C\c1ccccc1)c1cc2c([nH]c3ccccc32)c(-c2ccc(Cl)cc2)n1`: the inhibition of growth at 10 µg/mL was 67%.

Turning to `Cc1n[nH]c(Cl)c1/C=N\NC(=O)c1cc2c(cn1)[nH]c1ccccc12`, the inhibition of growth at 10 µg/mL was 32.2%.

`COc1cc(/C=N\NC(=O)c2cc3c(cn2)[nH]c2ccccc23)cc(OC)c1OC`: the inhibition of growth at 10 µg/mL was determined as 16.3%.

As for `O=C(N/N=C\c1ccc([N+](=O)[O-])cc1)c1cc2c(cn1)[nH]c1ccccc12`, the inhibition of growth at 10 µg/mL came to 30.9%.

With `O=C(N/N=C\c1ccco1)c1cc2c(cn1)[nH]c1ccccc12`, the inhibition of growth at 10 µg/mL came out at 2.59%.

Take `O=C(N/N=C\c1ccc(C(F)(F)F)cc1)c1cc2c([nH]c3ccccc32)c(-c2ccccc2)n1`: the inhibition of growth at 10 µg/mL amounted to 57.9%.

Consider `COc1ccc(/C=N\NC(=O)c2cc3c(cn2)[nH]c2ccccc23)cc1`, for which the inhibition of growth at 10 µg/mL was 24.7%.

With `COc1cc(OC)c(/C=N\NC(=O)c2cc3c(cn2)[nH]c2ccccc23)c(OC)c1`, the inhibition of growth at 10 µg/mL was found to be 13.8%.

Take `O=C(N/N=C\c1ccc(C(F)(F)F)cc1)c1cc2c([nH]c3ccccc32)c(-c2ccc(Cl)cc2)n1`: the inhibition of growth at 10 µg/mL was 66.9%.

On to `O=C(N/N=C\c1ccccc1)c1cc2c([nH]c3ccccc32)c(-c2ccc(C(F)(F)F)cc2)n1`, for which the inhibition of growth at 10 µg/mL is 27.1%.

In the case of `O=C(N/N=C\c1ccc(Cl)cc1)c1cc2c(cn1)[nH]c1ccccc12`, the inhibition of growth at 10 µg/mL is 18%.

As for `O=C(N/N=C\c1ccccc1)C1Cc2c([nH]c3ccccc23)CN1` (stereo not given), the inhibition of growth at 10 µg/mL was determined as 3.75%.

The test system of another experiment is Echinochloa crus-galli. Kind of experiment: Herbicidal activity against Echinochloa crus-galli (barnyard grass).
Details: not given
It counts as functional, organism-based. In short, it runs like this:
as §1
With `O=C(N/N=C\c1ccc(C(F)(F)F)cc1)c1cc2c([nH]c3ccccc32)c(-c2ccccc2)n1`, the midpoint of the response, the EC50, lay at 14.2 µM.

For the next experiment, the system named is Brassica rapa subsp. oleifera. The experiment is described as follows: Herbicidal activity against Brassica rapa subsp. oleifera assessed as growth inhibition at 100 ug/ml. Format: functional. As to conditions: read-out: GI. In short, it runs like this:
as §1
Regarding `O=C(N/N=C\c1ccccc1)c1cc2c([nH]c3ccccc32)c(-c2ccc(Cl)cc2)n1`, the inhibition of growth at 100 µg/mL was 91.7%.

For the compound `Cc1n[nH]c(Cl)c1/C=N\NC(=O)c1cc2c(cn1)[nH]c1ccccc12`, the inhibition of growth at 100 µg/mL amounted to 90.8%.

For `COc1cc(/C=N\NC(=O)c2cc3c(cn2)[nH]c2ccccc23)cc(OC)c1OC`, the inhibition of growth at 100 µg/mL stood at 58.4%.

`O=C(N/N=C\c1ccc([N+](=O)[O-])cc1)c1cc2c(cn1)[nH]c1ccccc12`: the inhibition of growth at 100 µg/mL stood at 85.4%.

In the case of `O=C(N/N=C\c1ccco1)c1cc2c(cn1)[nH]c1ccccc12`, the inhibition of growth at 100 µg/mL was determined as 17.9%.

On to `O=C(N/N=C\c1ccc(C(F)(F)F)cc1)c1cc2c([nH]c3ccccc32)c(-c2ccccc2)n1`, for which the inhibition of growth at 100 µg/mL was found to be 100%.

Take `COc1ccc(/C=N\NC(=O)c2cc3c(cn2)[nH]c2ccccc23)cc1`: the inhibition of growth at 100 µg/mL amounted to 71.6%.

Regarding `COc1cc(OC)c(/C=N\NC(=O)c2cc3c(cn2)[nH]c2ccccc23)c(OC)c1`, the inhibition of growth at 100 µg/mL was determined as 42.7%.

As to `O=C(N/N=C\c1ccc(C(F)(F)F)cc1)c1cc2c([nH]c3ccccc32)c(-c2ccc(Cl)cc2)n1`, the inhibition of growth at 100 µg/mL was determined as 93.7%.

On to `O=C(N/N=C\c1ccccc1)c1cc2c([nH]c3ccccc32)c(-c2ccc(C(F)(F)F)cc2)n1`, for which the inhibition of growth at 100 µg/mL is 82.3%.

Turning to `O=C(N/N=C\c1ccc(Cl)cc1)c1cc2c(cn1)[nH]c1ccccc12`, the inhibition of growth at 100 µg/mL was 47.3%.

For the compound `O=C(N/N=C\c1ccccc1)C1Cc2c([nH]c3ccccc23)CN1` (stereo not given), the inhibition of growth at 100 µg/mL came to 25.3%.
